Data as given in the array DNA melting data of Ke et al. (doi:10.1101/2024.01.08.574731).

Tests used:
[1] = folding enthalpy; higher = less favourable; fluorescence melt of hairpins on a sequencing array, two-state fit; conditions: sodium 0.088 M
In short: (§1)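 Cy3 signals were normalised both to pre-quench Cy3 and to control constructs. They came from library hairpins carrying annealed Cy3 and quencher oligos on a sequenced MiSeq flow cell, imaged in 50 mM Na-HEPES pH 8.0, 25 mM NaCl, in 2.5 °C steps up to 60 °C. Bootstrapped two-state fits gave melting temperature and folding enthalpy, and four replicates were combined by inverse variance. Fitted temperatures were then raised by 9.35 °C to match UV melts.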

[2] = melting temperature; fluorescence melt of hairpins on a sequencing array, two-state fit, raised by 9.35 °C to match UV melts; conditions: sodium 0.088 M
In short: as §1

Row | Sequence | folding enthalpy [1] [kcal/mol] | Tm [2] [°C]
1 | GTTTAGGGAAACTTAGAC ((.((.(....).)).)) | -13.6 | 32.8
2 | GCGAGCGAAAGCTGACGC ((((((....)))..))) | -24.7 | 51.1
3 | GCGTGATCACGC ((((....)))) | -35.6 | 59.1
4 | GACGCCGGAAACGGCATC ((.((((....)))).)) | -11.4 | 43.4
5 | GCATGTGCGAAAGCATGC (((..(((....)))))) | -18.3 | 52.2
6 | GTTGGGCGAAAGCCAAC (((.(((....)))))) | -17.5 | 53
7 | GTCGCAGGAAACTGCGGC (.(((((....))))).) | -32.2 | 64.5
8 | GAATTAGGAAACCAATTC (((((.(....).))))) | -10.8 | 27.7
9 | GATCAGTACCCTGATC ((((((....)))))) | -35.6 | 49.4
10 | GTTTGCGAAAGCAGAAAC ((((((....)))..))) | -11.2 | 34.2
11 | GGTTTCGAAAGAAACACC ((((((....)))..))) | -11.3 | 45.7
12 | GATCACTATTGTGATC ((((((....)))))) | -37.8 | 58.3
13 | GTGTGCGAAAGCACCAC ((((((....))).))) | -9.37 | 51
14 | GCGCAGCGAAAGCCCCGC (((..((....))..))) | -5.72 | 36.4
15 | GGACCCGAAAGGGTCTCC ((((((....)))..))) | -7.17 | 58.9
16 | CGCTCGGAAACGACGCG ((((((....))).))) | -34.6 | 51.1
17 | GCGAGCGAAAGCTATCGC ((((((....)))..))) | -23.3 | 54.6
18 | GATCTACAGCTAGATC ((((((....)))))) | -31.8 | 35.1
19 | GATCCTAAGTAGGATC ((((((....)))))) | -39.5 | 51.7
20 | GCATTCGAAAGAATTGC ((((((....))).))) | -19.5 | 41.1
21 | GTGGTCGGAAACGACTAC ((.((((....)))).)) | -30 | 53.7
22 | GCAGGCGGAAACGCTTGC (((.(((....))).))) | -38.5 | 62.1
23 | GGAGAGCGAAAGCTGTCC (((.(((....))).))) | -32.8 | 58.2

Row | Sequence | folding enthalpy [1] [kcal/mol] | Tm [2] [°C]
24 | GTCCGAGAAATCGGAC ((((((....)))))) | -34.5 | 65.9
25 | GACCCCGAAAGGGTGGTC ((((((....)))..))) | -16.5 | 49.4
26 | GCGTGTCACGC ((((...)))) | -31.1 | 57.7
27 | GCAACGCGAAAGCGACGC ((..(((....)))..)) | -15.9 | 48.5
28 | GATGTGGGAAACTGCATC ((((..(....)..)))) | -27.1 | 36.1
29 | GATAACGAAAGTTATATC ((((((....)))..))) | -16 | 38.9
30 | GTACGAGGAAACTCGCAC ((.((((....)))).)) | -19.8 | 42.4
31 | GGTGAAGAAATTCACC ((((((....)))))) | -32.5 | 52.6
32 | GACGACGGAAACGTCATC ((.((((....)))).)) | -15.7 | 38.8
33 | GGCCGCTCGAAAGAGGCC (((..(((....)))))) | -48.5 | 56.5
34 | GACAGACGAAAGTCGGTC (((.(((....))).))) | -36.2 | 59.6
35 | GGTTAGCGAAAGCTACC (((.(((....)))))) | -17.2 | 53.3
36 | GCTGAGGGAAACCTTGGC ((..(((....)))..)) | -26.6 | 38.1
37 | GCCTATCGAAAGATGGGC (((.(((....))).))) | -34.6 | 60.1
38 | GATAACGGAAACGTTACC (.(((((....))))).) | -16.5 | 34
39 | GTTAGCGGAAACGCTGAC ((.((((....)))).)) | -29.4 | 52.3
40 | GAAGCTGGAAACAGCTCC (.(((((....))))).) | -13.7 | 39
41 | GCGGCCCGCCGC ((((....)))) | -16.9 | 68.7
42 | GTCTGCGAAAGCAAGAC ((((((....))).))) | -26.3 | 60.5
43 | GATCATGGTTATGATC ((((((....)))))) | -40.7 | 48.3
44 | GCAGTTACGAAAGTATGC (((..(((....)))))) | -21.6 | 33.9
45 | GGCCTTCGAAAGAAGCC (((.(((....)))))) | -27.6 | 51.4
46 | GACCGCGGAAACGCAGTC (((.(((....))).))) | -24.6 | 48.9
